TRPC4 agonist – TRPC4 (mouse) channel activation | Q9QUQ5 | HEK293 TRPC4beta/mu-opioid, Fluo4 calcium fluorescence; hits give high values | B-score at 10 µM | 310,000 tested, 0.49% active | AID 2237;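 active means B-score above 5 SD of library B-scores, and initial fluorescence ratio not above library mean plus 5 SD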;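 further: positive B-score marks a calcium rise read as TRPC4 activation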
Target sequence (Q9QUQ5 whole entry, looked up): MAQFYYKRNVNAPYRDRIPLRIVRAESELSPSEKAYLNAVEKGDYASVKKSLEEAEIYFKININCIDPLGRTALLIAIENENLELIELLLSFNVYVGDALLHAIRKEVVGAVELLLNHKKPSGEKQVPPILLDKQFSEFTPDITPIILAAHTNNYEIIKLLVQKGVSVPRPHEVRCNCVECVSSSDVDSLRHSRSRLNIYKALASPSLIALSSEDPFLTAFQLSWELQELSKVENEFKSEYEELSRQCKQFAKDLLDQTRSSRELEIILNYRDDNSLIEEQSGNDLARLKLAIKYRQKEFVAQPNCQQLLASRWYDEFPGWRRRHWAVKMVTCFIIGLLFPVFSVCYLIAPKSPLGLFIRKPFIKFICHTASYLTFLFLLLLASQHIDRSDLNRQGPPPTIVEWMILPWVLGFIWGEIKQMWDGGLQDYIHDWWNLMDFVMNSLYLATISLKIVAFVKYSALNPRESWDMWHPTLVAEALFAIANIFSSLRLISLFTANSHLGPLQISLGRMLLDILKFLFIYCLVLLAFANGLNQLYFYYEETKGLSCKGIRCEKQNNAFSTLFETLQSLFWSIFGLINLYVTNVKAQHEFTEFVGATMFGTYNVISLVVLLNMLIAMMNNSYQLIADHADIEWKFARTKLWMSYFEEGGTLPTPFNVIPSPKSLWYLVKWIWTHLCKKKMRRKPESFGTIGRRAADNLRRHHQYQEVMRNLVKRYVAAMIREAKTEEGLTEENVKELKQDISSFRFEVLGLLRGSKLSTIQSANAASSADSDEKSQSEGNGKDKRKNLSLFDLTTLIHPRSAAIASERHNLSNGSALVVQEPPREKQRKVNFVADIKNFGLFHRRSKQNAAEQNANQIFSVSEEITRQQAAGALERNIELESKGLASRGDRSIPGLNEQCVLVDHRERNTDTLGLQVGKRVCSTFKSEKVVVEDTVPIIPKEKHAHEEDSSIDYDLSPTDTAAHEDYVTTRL
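Material: HEK293 stable line with TRPC4beta plus mu-opioid receptor; technique: Fluo4 calcium-sensitive dye fluorescence, kinetic, 1 Hz baseline; timing: Fluo4 dye loading 45 min at room temperature, 110 s recording; controls: assay buffer as low control, maximal DAMGO as high control; read-out: integrated baseline-normalised fluorescence ratio, converted to per-well B score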
TRPC4 inh – TRPC4 (mouse) channel inhibition; AID 2247; B-score at 10 µM; Q9QUQ5; 300,000 tested, 0.39% active; HEK293 TRPC4beta/mu-opioid, DAMGO-evoked Fluo4 calcium flux; hits give low values;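 active means B-score over 3 SD under the library average, no early fluorescence shift, positive overall ratio signal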
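Material: HEK293 cells with stable TRPC4beta plus mu-opioid receptor expression / Probe or stimulus: DAMGO in two steps, submaximal then maximal / Compound: single concentration per test compound / Technique: kinetic Fluo4 fluorescence imaging of calcium influx / Read-out: per-well B score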
TRPC6 inhibitor – mouse TRPC6 channel inhibition; Q61143; HEK293-TRPC6, membrane potential dye, ACh-evoked depolarization; hits give low values; B-score at 10 µM; 310,000 tested, 1.1% active;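 active means B-score under library mean minus 3 SD, initial fluorescence not abnormally high, positive integrated signal ratio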;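 further: B-score derived from integrated fluorescence ratio over the kinetic read; more negative B-score means stronger inhibition of depolarization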
TRPC4 potent – allosterically enhances the mouse TRPC4 cation channel. B-score at 10 µM. AID 2227. 310,000 tested, 0.42% active. HEK293 TRPC4beta/mu-opioid, DAMGO EC20, Fluo-4 Ca2+ flux; hits give high values;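 active means B-score of calcium response area above 5 SD of library B-scores, with initial fluorescence ratio within 5 SD of library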;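 further: B-score of integrated fluorescence ratio over time as area under calcium response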
TRPC6 activator – activators of mouse TRPC6 channel; Q61143; HEK293-TRPC6 membrane potential dye fluorescence; hits give high values; B-score at 10 µM; 310,000 tested, 0.13% active;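 active means B-score of the integrated fluorescence ratio above library mean plus 3 SD, and starting fluorescence ratio within library mean plus 5 SD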;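 further: higher score means more depolarization so channel activation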
TRPC4 spec 2 – mouse TRPC4 off-target activity of TRPC6 inhibitors, second screen; shares compounds with TRPC6 inhibitor; HEK293 TRPC4/MOR, membrane potential dye fluorescence; channel activated by saturating DAMGO dose; inhibition, % at 10 µM; 920 tested, 42% active; AID 2776;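 active means compounds whose fluorescence signal differed from control wells by over 3 SD, either direction, in both duplicate plates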
TRPC4 spec – selectivity of TRPC6 inhibitors: effect on mouse TRPC4; shares compounds with TRPC6 inhibitor; HEK293 TRPC4/mu-opioid, membrane potential fluorescence; activity change, negative = inhibition, % at 10 µM; 920 tested, 61% active; AID 2777;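 active means rise or fall in signal beyond 3 SD of buffer-only wells in both replicate plates, either sign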;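 further: integrated kinetic ratio of fluorescence range over baseline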
HEK293 MPD ctr 2-1 – second check of TRPC6 inhibitor effects in parental HEK293 cells. shares compounds with TRPC6 inhibitor. parental HEK293 membrane potential dye fluorescence; maximal acetylcholine challenge after compound addition. signal change vs control, % at 10 µM. 920 tested, 31% active. AID 2779;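 active means membrane potential signal moving either way by over 3 SD of the maximum-effect control, in both duplicate plates, meaning non-specific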
HEK293 MPD ctr-1 – parental HEK293 nonspecific activity of TRPC6 inhibitors | shares compounds with TRPC6 inhibitor | AID 2780 | 920 tested, 60% active | membrane potential signal change, % at 10 µM | parental HEK293 membrane potential dye fluorescence;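 active means membrane potential signal shifting up or down by more than 3 SD of buffer-only wells, on both duplicate plates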
HEK293 MPD ctr-2 – checks TRPC6 modulator effects in parental HEK293 cells. membrane potential signal change, % at 10 µM. AID 488924. shares compounds with TRPC6 inhibitor. 2,400 tested, 51% active. membrane potential dye fluorescence;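 active means membrane potential signal moves up or down beyond 5 SD from buffer-only wells, on both duplicate plates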
HEK293 MPD ctr 2-2 – second check of TRPC6 modulator effects in parental HEK293 cells; shares compounds with TRPC6 inhibitor; membrane potential dye fluorescence; after compound, maximal acetylcholine stimulation; inhibition, % at 10 µM; 2,400 tested, 14% active;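 active means membrane potential signal drops by more than 5 SD from the mean control signal, in both duplicate plates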;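 further: plate controls were acetylcholine ECmax control wells for no effect and buffer only wells for full effect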
TRPC4 ctr mod – selectivity of TRPC6 modulators against mouse TRPC4. shares compounds with TRPC6 inhibitor. HEK293 TRPC4/mu-opioid, membrane potential fluorescence. percent change from control (negative = decrease, positive = increase), % at 10 µM. 2,400 tested, 69% active;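 active means membrane potential signal moved up or down beyond 5 SD of buffer control wells, in both duplicate plates, actives on both sides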;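 further: plate controls were assay buffer wells for no effect and DAMGO maximal-effect wells for full effect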
TRPC4 ctr inh 2 – second check of whether TRPC6 modulators also affect mouse TRPC4; shares compounds with TRPC6 inhibitor; HEK293 TRPC4/mu-opioid, membrane potential dye fluorescence; stimulated with maximal-effect DAMGO; inhibition, % at 10 µM; 2,400 tested, 55% active;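 active means drop in membrane potential signal beyond 5 SD of the control wells in both duplicate plates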;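 further: TRPC4 counter screen for TRPC6 hits run under conditions tuned for TRPC6 not TRPC4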
TRPC6 inh conf – mouse TRPC6 inhibitor confirmation; HEK293-TRPC6, membrane potential dye, ACh-evoked depolarization; 3,300 tested, 43% active; inhibition, % at 10 µM; shares compounds with TRPC6 inhibitor; AID 488960;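 active means fluorescence ratio falls more than 5 SD below the full-stimulation control mean, in both duplicate runs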;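 further: integrated fluorescence ratio of peak minus minimum over baseline after agonist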
TRPC6 act confirm – confirmation of mouse TRPC6 activators; shares compounds with TRPC6 inhibitor; HEK293-TRPC6 membrane potential dye fluorescence, FDSS; activation, % at 10 µM; 2,800 tested, 11% active; AID 488961;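 active means ratio signal rise beyond 5 SD above unstimulated control wells' mean, seen in both duplicate runs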;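 further: plate controls were buffer EC0 wells for no effect and acetylcholine ECmax response for full effect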
Numbers without * were called inactive; i = inactive; nt = not tested or not shown. A selection: hits, their analogues and other compounds. The true share with any hit is near 2.3%.

SMILES | TRPC4 agonist | TRPC4 inh | TRPC6 inhibitor | TRPC4 potent | TRPC6 activator | HEK293 MPD ctr-2 | HEK293 MPD ctr 2-2 | TRPC4 ctr mod | TRPC4 ctr inh 2 | TRPC6 inh conf | TRPC6 act confirm | others
CCN(Cc1ccccc1)c1ccc(/C=N/NC(=S)NC(C)C)cc1 | i | i | i | i | i | nt | nt | nt | nt | nt | nt
CCOC(=O)c1ccccc1NC(=O)c1ccc(F)cc1 | i | i | i | i | i | nt | nt | nt | nt | nt | nt
COc1ccc(S(=O)(=O)NCCN2CCOCC2)c(C)c1C | i | i | i | i | i | nt | nt | nt | nt | nt | nt
O=C(CCCn1c(=S)[nH]c2cc3c(cc2c1=O)OCO3)NCc1ccccc1Cl | i | i | i | i | i | nt | nt | nt | nt | nt | nt
Cc1ccccc1NC(=O)CN1CCC(C(=O)c2ccc3c(c2)OCCO3)CC1 | i | i | -5.5* | i | i | i | i | i | i | i | i
COCCN(C(=O)Cn1nnc2ccccc21)C(C(=O)NC1CCCC1)c1ccc(OC)cc1OC (stereo not given) | i | i | i | i | 20* | 600%* | 194%* | 118%* | i | nt | 311%*
N=c1c2c(n(Cc3ccc(F)cc3)c3c1CCC3)CCCC2 | i | i | -5.4* | i | i | -188%* | i | -30%* | 30%* | i | i
O=C(COc1ccc(Cl)cc1Cl)Nc1ccc(CN2CCCCC2)cc1 | i | i | -5.3* | i | i | 194%* | i | 34%* | 54%* | i | nt
CCN1CCN(C(=O)c2cc3c(s2)-c2ccccc2S(=O)(=O)C3)CC1 | i | i | i | i | i | nt | nt | nt | nt | nt | nt
CCN(CC)CCCN1CC(=O)N2[C@@H](Cc3c([nH]c4ccccc34)C2(C)C)C1=O | i | i | i | i | i | nt | nt | nt | nt | nt | nt
Cc1ccnc(NC(=O)c2ccc3c(c2)S(=O)(=O)c2ccccc2C3=O)c1 | i | i | i | i | i | nt | nt | nt | nt | nt | nt
Cc1ccc2nc(C)cc(NCCO)c2c1 | i | i | -8.4* | i | i | -282%* | 81%* | -48%* | 54%* | 58%* | i
Cc1ccc(C(C)C)cc1OCC(=O)NNC(=O)Nc1ccccc1 | i | i | i | i | i | nt | nt | nt | nt | nt | nt
COc1ccc(-c2nc3cc(C)ccn3c2NCC2CCCO2)cc1OC (stereo not given) | i | i | -6.9* | i | i | -223%* | 80%* | -38%* | 44%* | 56%* | i
CN(C)c1cc(-c2ccccc2)nc(N)n1 | i | i | -6.5* | i | i | -72%* | i | -14%* | 51%* | i | i
Cc1cccn2c(CNC3CCCc4ccccc43)c(C(=O)N3CCCCC3)nc12 (stereo not given) | i | i | -8* | i | i | 420%* | 75%* | 92%* | 55%* | 74%* | nt
NCCN1C(=O)S/C(=C\c2ccc3c(c2)OCO3)C1=O | i | i | -5.4* | i | i | i | i | -9.5%* | 42%* | 36%* | i
CC(C)(C)Nc1c2ccccc2nc2ccccc12 | i | i | -8.9* | i | i | -202%* | i | -34%* | 87%* | 53%* | i
O=C(Nc1cccc2ccccc12)/C(=C/c1ccc([N+](=O)[O-])cc1)NC(=O)c1ccccc1 | i | i | -6* | i | i | i | i | i | 71%* | 58%* | i
CC(NCCS(=O)(=O)c1ccc(Cl)cc1)c1cccc(Cl)c1 (stereo not given) | i | i | i | i | i | nt | nt | nt | nt | nt | nt
CC(NCCC(Cc1ccccc1)c1ccco1)c1ccccc1 (stereo not given) | i | -6* | -5.6* | i | 12* | 167%* | i | 42%* | 40%* | i | 36%*
COc1ccc(CCN(C)C(=O)C2CCN(Cc3ccc(C)cc3)CC2)cc1OC | i | i | i | i | i | nt | nt | nt | nt | nt | nt
Oc1ccc(/C=N/Nc2ccc(Cl)nn2)c(O)c1O | i | i | i | i | i | nt | nt | nt | nt | nt | nt
Cc1cc(N2CCN(C)CC2)nc2ccc(NC(=S)NCCC(C)C)cc12 | i | i | -6.2* | i | i | -110%* | i | -27%* | 72%* | 56%* | i
c1ccc(-c2nc(NCCCN3CCOCC3)c3ccccc3n2)cc1 | i | i | -11* | i | i | -168%* | i | -36%* | 68%* | 58%* | i
SMILES | TRPC4 agonist | TRPC4 inh | TRPC6 inhibitor | TRPC4 potent | TRPC6 activator | HEK293 MPD ctr-2 | HEK293 MPD ctr 2-2 | TRPC4 ctr mod | TRPC4 ctr inh 2 | TRPC6 inh conf | TRPC6 act confirm | others
COc1ccc(NCc2ccc(OC)c(Cn3ccnc3)c2)c(OC)c1 | i | i | i | i | i | nt | nt | nt | nt | nt | nt
S=C1N(c2ccccc2)C(c2ccc(Cl)cc2)N2CCCN12 (stereo not given) | i | i | -8.7* | i | i | nt | nt | nt | nt | 68%* | i | TRPC4 spec 2=i;TRPC4 spec=i;HEK293 MPD ctr 2-1=30%*;HEK293 MPD ctr-1=i
N#Cc1c(-n2cccc2/C=N/O)sc2c1CCCC2 | i | i | -6.6* | i | i | nt | nt | nt | nt | 60%* | nt | TRPC4 spec 2=i;TRPC4 spec=20%*;HEK293 MPD ctr 2-1=-30%*;HEK293 MPD ctr-1=18%*
Cc1nc(S/C(=C/c2ccc(-c3ccc(Cl)cc3)o2)C(=O)O)n[nH]1 | i | i | i | i | i | nt | nt | nt | nt | nt | nt
CN(CCOc1ccccc1)CC(O)COCc1ccccc1F (stereo not given) | i | i | i | i | i | nt | nt | nt | nt | nt | nt
Cc1csc(NC(=O)C(NC(=O)c2ccccc2F)C(C)C)n1 (stereo not given) | i | i | i | i | i | nt | nt | nt | nt | nt | nt
